This passage reports IC50 results from BindingDB's records for doi:10.1021/jm970034q (Oxis International, 1998).

The assay deals with T1, Polyunsaturated fatty acid 5-lipoxygenase (Rattus norvegicus, UniProt P12527).
T1 sequence (P12527 whole entry): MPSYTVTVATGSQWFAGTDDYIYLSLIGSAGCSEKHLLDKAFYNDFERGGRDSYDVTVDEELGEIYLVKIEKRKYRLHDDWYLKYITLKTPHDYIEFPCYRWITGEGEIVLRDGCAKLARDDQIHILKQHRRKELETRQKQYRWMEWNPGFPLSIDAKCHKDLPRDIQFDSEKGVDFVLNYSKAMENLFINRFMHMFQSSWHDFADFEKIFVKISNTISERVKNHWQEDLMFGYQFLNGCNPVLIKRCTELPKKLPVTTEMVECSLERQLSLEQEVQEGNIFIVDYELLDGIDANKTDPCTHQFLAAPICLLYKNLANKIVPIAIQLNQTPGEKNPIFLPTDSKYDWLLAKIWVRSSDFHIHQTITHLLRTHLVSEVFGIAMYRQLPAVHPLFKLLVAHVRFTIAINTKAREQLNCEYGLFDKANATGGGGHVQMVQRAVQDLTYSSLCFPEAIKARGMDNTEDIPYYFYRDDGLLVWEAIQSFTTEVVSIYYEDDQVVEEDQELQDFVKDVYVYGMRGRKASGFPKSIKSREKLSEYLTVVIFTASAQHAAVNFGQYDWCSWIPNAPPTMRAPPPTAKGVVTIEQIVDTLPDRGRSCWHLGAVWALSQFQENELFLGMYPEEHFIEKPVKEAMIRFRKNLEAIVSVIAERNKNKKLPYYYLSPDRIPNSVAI
Description: Inhibitory activity against 5-lipoxygenase obtained from rat basophilic leukemia cells. Put shortly:
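IC50 was determined against 5-LO in a broken RBL-1 cell assay, using a crude enzyme preparation from rat basophilic leukemia cells.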

For `Oc1oc(CCC#Cc2ccccc2CSc2ccccc2)c(O)c1O` [3,4-Dihydroxy-5-[4-(2-phenylsulfanylmethyl-phenyl)-but-3-ynyl]-5H-furan-2-one], inhibition was half-maximal at 300 nM (IC50).
